FN deposit inh – inhibitors of fibronectin matrix deposition, primary screen, AH1F cells, Alexa488-fibronectin fluorescence, plate reader; inhibition, % at 12.6 µM; 350,000 compounds, 0.086% hits; AH1F fibroblasts, overnight;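 active means mean inhibition across replicates of 30% or more, regardless of how many single replicates reach that level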
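Material – AH1F fibroblast monolayer, labelled fibronectin deposition · Reagent – labelled fibronectin 24 nM · Timing – 1 h adhesion, overnight exposure · Measured by – fluorescence at 485 nm excitation, 525 nm emission · Read-out – inhibition of fibronectin deposition signal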
CaV13 ICDI inh – Primary screen for inhibitors of IQ motif and Ca2+-dependent inactivation inhibitor domain binding in CACNA1D, Förster resonance energy transfer in living cells, …. 340,000 compounds, 0.098% hits. inhibition, % at 12.3 µM. AID 743397. HEK cells, CFP/YFP FRET ICDI-IQ, plate reader, 10 min; percent FRET-ratio fall versus neutral wells;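 active means mean replicate inhibition of at least 30% and at least 1% of replicates passing that level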
SR-BI DiI inh – inhibitors of SR-BI mediated HDL lipid uptake, primary screen, ldlA[mSR-BI] cells, fluorescence, single point | Scavenger receptor class B member 1 (Mus musculus), Q61009 | AID 488896, 2010 | ldlA[mSR-BI] CHO cells, DiI-HDL uptake fluorescence, 3 h | inhibition, % at 12.5 µM | 320,000 compounds, 0.96% hits;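 active means mean replicate inhibition of at least 70% and a set share of replicates each scoring 70 or more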
Target sequence (Q61009 whole entry, looked up): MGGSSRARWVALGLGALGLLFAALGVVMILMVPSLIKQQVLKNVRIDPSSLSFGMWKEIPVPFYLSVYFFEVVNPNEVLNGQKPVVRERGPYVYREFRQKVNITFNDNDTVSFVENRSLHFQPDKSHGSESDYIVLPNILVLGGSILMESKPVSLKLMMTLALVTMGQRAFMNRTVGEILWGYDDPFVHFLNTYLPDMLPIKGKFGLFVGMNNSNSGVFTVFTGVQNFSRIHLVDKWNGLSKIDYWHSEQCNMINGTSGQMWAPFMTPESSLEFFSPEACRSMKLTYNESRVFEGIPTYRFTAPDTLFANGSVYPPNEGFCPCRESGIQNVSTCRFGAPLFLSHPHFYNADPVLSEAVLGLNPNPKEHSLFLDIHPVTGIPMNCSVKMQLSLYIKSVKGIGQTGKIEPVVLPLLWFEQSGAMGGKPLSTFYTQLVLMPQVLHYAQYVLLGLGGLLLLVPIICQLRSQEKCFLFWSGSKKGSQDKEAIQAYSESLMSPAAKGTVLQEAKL
Efflux pump mplx – inhibitors of Candida efflux pumps in yeast, primary screen, S. cerevisiae, Nile Red, multiplex; S. cerevisiae Candida pump triplex; inhibition, % at 10 µM; 330,000 compounds, 0.44% hits;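 active means plate passing quality check with inhibition over a set limit, or well fluorescence over plate mean plus 4 SD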;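 further: Nile Red retained in pooled yeast measured as flow cytometry median fluorescence; higher means more Nile Red kept so more efflux inhibition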
SR-BI uptake up – activators of SR-BI mediated DiI-HDL uptake, primary screen, ldlA[mSR-BI] CHO cells, DiI fluorescence; 3 h; 100 = double the neutral-control signal; activation, % at 12.5 µM; 320,000 compounds, 0.096% hits;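 active means mean replicate activation of at least 60% and every replicate at or above 60%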
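Assay system: CHO ldlA[mSR-BI] cells, LDL receptor-null, SR-BI overexpressing; medium: Ham's F12 with 0.5% BSA, HEPES 25 mM, pH 7.4; also added: DiI-HDL 10 µg/mL; timing: 3 h uptake period with compound, 37 °C; signal: DiI fluorescence, bottom read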
Hits are given with their value. The list is not random: actives were taken first. Their share in the collection is about 1.2%.

For COc1cc2sc3ccc(C#Cc4ccc(N)cc4)cc3c(=O)c2cc1OC the results were FN deposit inh inactive, CaV13 ICDI inh inactive, SR-BI DiI inh inactive, Efflux pump mplx inactive and SR-BI uptake up inactive.
CC(=O)NNc1[nH]c2c(c(=O)c1[N+](=O)[O-])c(=O)n(C)c(=O)n2C was read as FN deposit inh inactive, CaV13 ICDI inh inactive, SR-BI DiI inh inactive, Efflux pump mplx inactive and SR-BI uptake up 67.7.
For CCCn1c2ccc(/C(C)=N\O)cc2c2cc(/C(C)=N/O)ccc21 the results were CaV13 ICDI inh inactive, SR-BI DiI inh 101, Efflux pump mplx inactive and SR-BI uptake up inactive.
For CC(C)C#Cc1cnc2c(c1)C(=O)N([C@H](C)CO)C[C@H](C)[C@@H](CN(C)C(=O)Nc1cccc(F)c1)O2 the results were FN deposit inh inactive.
For COc1cccc(Nc2nc(-c3sc(NC(=O)CC(C)C)nc3C)cs2)c1 the results were FN deposit inh inactive, CaV13 ICDI inh inactive, SR-BI DiI inh 86, Efflux pump mplx inactive and SR-BI uptake up inactive.
`COc1cc(NC(=O)c2ccc(F)cc2)ccc1NC(=O)c1cc2ccccc2o1` gave FN deposit inh inactive, CaV13 ICDI inh inactive, SR-BI DiI inh inactive, Efflux pump mplx inactive and SR-BI uptake up inactive.
CC(C)OCCCNC(=O)c1c(N)n(/N=C/c2ccccn2)c2nc3ccccc3nc12 was read as CaV13 ICDI inh inactive, SR-BI DiI inh inactive, Efflux pump mplx inactive and SR-BI uptake up 84.
`COc1ccc(OC)c2[nH]c(C(=O)N/N=C/c3ccccc3O)cc12` gave CaV13 ICDI inh inactive, SR-BI DiI inh 124, Efflux pump mplx inactive and SR-BI uptake up inactive.
Screening CCc1cc2c(=O)c(-c3ccc4c(c3)OCO4)coc2c(CN(C)C)c1O returned FN deposit inh inactive, CaV13 ICDI inh inactive, SR-BI DiI inh 79.4, Efflux pump mplx inactive and SR-BI uptake up inactive.
`COC(=O)c1ccc(NC(=O)c2cccc(NC(=O)c3ccco3)c2)cc1` gave FN deposit inh inactive, CaV13 ICDI inh inactive, SR-BI DiI inh inactive, Efflux pump mplx inactive and SR-BI uptake up 749.2.
Screening COC(=O)Cn1c2nc3ccccc3nc2c2cccc(C)c21 returned FN deposit inh inactive, CaV13 ICDI inh inactive, SR-BI DiI inh inactive, Efflux pump mplx inactive and SR-BI uptake up inactive.
Cc1cccn2c(=O)c3cc(C(N)=S)c(=N)n(CCCOC(C)C)c3nc12 was read as CaV13 ICDI inh 34, SR-BI DiI inh inactive, Efflux pump mplx inactive and SR-BI uptake up inactive.
CC(C)(C)[S@@](=O)N1Cc2cc(C(=O)NCc3ccccc3F)nc(-c3cccc(-c4cncnc4)c3)c2[C@H]1CCO was read as FN deposit inh 31.0.
Screening O=C(C1CCCN(c2ncnc3c2nc2n3CCCCC2)C1)N1CCN(c2cccc(Cl)c2)CC1 (configuration not stated) returned FN deposit inh inactive, CaV13 ICDI inh inactive, SR-BI DiI inh inactive, Efflux pump mplx inactive and SR-BI uptake up inactive.
For O=C(Nc1nc2ccccc2s1)c1cc(-c2ccco2)nc2ccccc12 the results were FN deposit inh inactive, CaV13 ICDI inh inactive, SR-BI DiI inh inactive, Efflux pump mplx inactive and SR-BI uptake up inactive.
Screening COCCNC(=O)c1cc2c(c(-c3cccc(-c4cccc(F)c4)c3)n1)[C@H](CCO)N([S@@](=O)C(C)(C)C)C2 returned FN deposit inh inactive.
C/C=C/c1ccc([C@@H]2[C@@H](CO)N(C(=O)C3CCCC3)C23CN(C(=O)NC(C)C)C3)cc1 was read as FN deposit inh inactive.
Screening COc1ccc(OC)c(NC(=O)Cc2csc(NC(=O)Nc3ccccc3OC)n2)c1 returned FN deposit inh inactive, SR-BI DiI inh 76, Efflux pump mplx inactive and SR-BI uptake up inactive.
For C[C@H]1CN([C@@H](C)CO)C(=O)c2cc(C#CC3CCCCC3)cnc2O[C@H]1CN(C)C(=O)Nc1ccccc1 the results were FN deposit inh inactive.
Screening COc1ccc(NC(=O)NNC(=O)c2cc3ccccc3cc2O)cc1 returned FN deposit inh inactive, CaV13 ICDI inh inactive, SR-BI DiI inh 96 and Efflux pump mplx inactive.

Screens (PubChem)
